# Assay outcomes: PubChem BioAssay, several laboratories
# Rows were chosen to be rich in hits. Some 3.9% of all compounds tested hit in one or more screens of this group.
# NS3 helicase inh: HCV NS3 helicase inhibition; NS3 helicase DNA unwinding, Cy5 molecular beacon fluorescence; inhibition, % at 10.9 µM; hit rate 0.56% among 290,000; AID 1800;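 active = inhibition above the mean of all tested compounds plus 3 SD, set per campaign, cut at about 35% in these data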;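 note: 0% = DMSO wells and 100% = thioflavine S control wells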
#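 Assay system – hepatitis C virus NS3 helicase domain fragment enzyme · Buffer or medium – MOPS pH 6.5, MgCl2, DTT, Tween20, BSA · Reagent – Cy5/quencher beacon DNA duplex and ATP to start · Compound – single 10.9 µM dose · Timing – 1 h at 25 °C · Technique – Cy5 beacon fluorescence read at start and 1 h · Measure – % inhibition of unwinding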
# HCV core dimer: blocks dimerization of HCV core protein | inhibition, % at 5 µM | TR-FRET GST/Flag-core106 dimerization, 1536-well | hit rate 0.33% among 300,000;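 active = inhibition above the mean of all tested compounds plus 3 SD, set per screening campaign, cut at about 45% in these data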
#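 Assay system – GST-tagged and Flag-tagged HCV core protein residues 1-106 · Quantity – core106 proteins, GST 13.5 nM and Flag 17 nM · Benchmarks – unlabelled core106 and no-GST-core106 wells · Read-out basis – percent inhibition of core106 dimerization signal · Detection – time-resolved FRET, ex 340 nm, em 617 and 671 nm · Schedule – 4 h at 22.5 °C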
# HSP90 refold inh: inhibitors of HSP90 luciferase refolding in rabbit reticulocyte lysate | hit rate 0.91% among 290,000 | luciferase refolding luminescence, 3 h | inhibition, % at 5.6 µM;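 active = inhibition above the screen-wide mean plus 3 SD, computed separately per campaign, cut at about 16% in these data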;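 note: 0% = DMSO wells and 100% = 60 µM geldanamycin wells; inhibitors lower the luminescence because luciferase stays unfolded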
# FID counter: counter-screen for HCV NS3 helicase inhibitors: DNA intercalator displacement | DNA fluorescent intercalator displacement, fluorescence | inhibition, % at 7.9 µM | hit rate 0.17% among 290,000; in the data active = inhibition above about 37%;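 note: 0% = vehicle and 100% = reference compound; higher means more ethidium bromide displaced from hairpin DNA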
# HSF1 activator: increases HSF-1 driven luciferase reporter signal; NIH3T3-HGL HSF-1 luciferase reporter, MG132, 8 h; 100% = twice DMSO control signal; hit rate 1.7% among 300,000; AID 504408; activation, % at 9 µM;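 active = mean replicate activation of at least 50% with a set share of replicates each reaching 50%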;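 note: 0% = median of the neutral control wells and 100% = twice that signal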
# HSF1 inhib: HSF1 inhibition; NIH3T3-HGL HSE-luciferase, MG132-induced, luminescence 8 h; hits give low values; activity change, negative = inhibition, % at 7.5 µM (by protocol); hit rate 0.77% among 300,000; AID 2098;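 active = more than half of replicate wells show activity change below -50%, luminescence cut by over half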;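 note: luciferase reports HSF-1 transcriptional activity via heat shock element; 0% = median of DMSO wells and -100% = zero luminescence signal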
# Starred values were filed as active, the others as inactive; ? = inconclusive; / = not tested or not shown.
SMILES,NS3 helicase inh,HCV core dimer,HSP90 refold inh,FID counter,HSF1 activator,HSF1 inhib
CCOc1ccc(NC(=O)C2CCCN(c3cnccn3)C2)cc1 (centres undefined),1,-12,8,-25,-4,22
COCc1[nH]nc2c1C(c1sccc1C)C(C#N)=C(N)O2 (centres undefined),-6,-9,-3,4,-12,-2
C[C@@H]1C[C@@H]2OC(=O)[C@]3(C)[C@H]2[C@@H](OC3(C)O)[C@]2(C)C(=O)C=C[C@H]12 (some centres undefined),/,3,/,/,1,3
O=c1oc2ccccc2cc1C1=Nn2c(nnc2-c2cccnc2)SC1,2,-3,-2,-1,0,-3
CCOC(=O)c1cnn(-c2ccccc2)c1-c1ccccc1,-10,1,3,-18,8,2
CCNc1nc(NCC)n2c(SCC(=O)c3ccc(C(C)C)cc3)nnc2n1,-6,2,-1,0,51*,-4
Cc1cc(N2CCN(C)CC2)nc2ccc(NC(=S)N3CCN(c4ccc(Cl)cc4)CC3)cc12,-64,0,2,46*,-2,4
O=C(c1ccc(COc2ccc(Br)cc2)o1)N1N=C(C(F)F)CC1(O)C(F)F (centres undefined),-13,5,-2,-11,-44,-28
COc1ccc(N2C(=O)CC(NNc3nc4ccccc4s3)C2=O)cc1 (centres undefined),-6,2,-2,-12,114*,60
CC1=CC=CC2=NC(=O)CC(C)(C(=O)O)N12 (centres undefined),-12,-1,0,4,2,-7
Cc1cccc(C(=O)O/N=C(\N)Cc2cccc3ccccc23)c1,-9,1,17*,-24,9,-1
CCC(=O)NCCc1nc2cc(NC(=O)c3ccccc3OC)ccc2n1C,-5,-1,-6,-7,-16,2
CCC(=O)N1C(C(=O)N2CCCC2)CSC1c1ccc(OC)cc1 (centres undefined),6,0,-1,-17,-90,-88*
CCOc1ccc(C(CC(=O)O)NC(=O)COc2ccc3ccccc3c2)cc1OC (centres undefined),6,-1,-5,-32,21,-1
Cc1ccc(-c2csc(C3=C(O)CN(NC(=O)c4ccc([N+](=O)[O-])cc4)C3=N)n2)cc1,5,48*,0,1,-1,4
C=C(NC(=O)C(=C)NC(=O)c1csc(C2=NC3c4csc(n4)C4NC(=O)c5csc(n5)C([C@@](C)(O)C(C)O)NC(=O)C5CSC(=N5)/C(=C\C)NC(=O)C(C(C)O)NC(=O)c5csc(n5)[C@]3(CC2)NC(=O)C(C)NC(=O)C(=C)NC(=O)C(C)NC(=O)C(C(C)CC)NC2C=Cc3c(C(C)O)cc(nc3C2O)C(=O)OC4C)n1)C(N)=O (some centres undefined),/,70*,/,/,/,/
COc1ccc(/C(C)=N/NC(=O)c2ccncc2)cc1,5,3,-1,-8,-3,-4
CCN(CCCNC(=O)COc1cc(=O)n(C)c2ccccc12)c1cccc(C)c1,-1,-2,4,-17,162*,131
O=C(Cc1ccccc1)c1nnc(-c2ccccc2)o1,2,6,-1,-12,-7,8
O=C(O)c1cccc(CSc2ncn[nH]2)c1,2,2,-2,-1,-4,2
N#C/C(=C\c1ccc(Sc2nc3ccccc3[nH]2)o1)c1ccccc1,-11,11,3,-3,71*,43
COc1ccc2nc(C)cc(Nc3ccc(N4CCN(C)CC4)cc3)c2c1,31,2,-5,84*,40,39
Cc1ccc(NC2CCCCC2NS(=O)(=O)c2ccccc2)c(C)c1 (centres undefined),-20,9,-1,-14,11,1
Cc1cccc(OCCOCCSc2ncccn2)c1,0,-7,2,-7,-23,-5
Cc1ccc(S(=O)(=O)NCc2ccco2)cc1C(N)=O,0,3,-2,10,0,1
SMILES,NS3 helicase inh,HCV core dimer,HSP90 refold inh,FID counter,HSF1 activator,HSF1 inhib
CSc1nc(SCC(=O)O)c2sc3nc(-c4ccccc4)c4c(c3c2n1)CCC4,-1,/,2,-14,-1,0
O=C(CNC(=O)c1ccncc1)Nc1ccc(F)c(F)c1,6,13,-1,-5,-10,-3
O=S(=O)(NCc1ccc(C(F)(F)F)cc1)c1ccc(-n2cnnn2)cc1,0,0,1,-4,-93,-90*
Cc1cccc(C)c1NCc1nnc(SCC(=O)Nc2nc(-c3ccccc3)cs2)n1-c1ccccc1,5,11,-2,-11,60*,24
O=C(/C=C/c1ccc(Cl)c(Cl)c1)NC1=NCCS1,15,6,0,1,54*,25
COc1ccc(-c2nc(C3CCCCC3)no2)cc1OC,-6,-2,0,-11,81*,36
CCOC(=O)C1(Cc2cccc(Cl)c2)CCCN(C(=O)c2ccco2)C1 (centres undefined),-12,4,-5,-52,12,-3
O=C(Nc1ccc(Cl)cn1)c1ccc2c(Cl)c3c(nc2c1)CCC3,0,0,-3,1,-62,?
C#CCOC(=O)CCCNc1ccc([N+](=O)[O-])cc1[N+](=O)[O-],7,48*,-1,4,3,0
COc1cc(/C=N\Nc2nc3ccccc3[nH]2)cc(OC)c1OC,-5,-28,2,5,437*,346
NC1=NC(c2cn[nH]c2-c2cccc(F)c2)n2c(nc3ccccc32)N1 (centres undefined),-9,5,-1,0,-80,-75*
COC(=O)Nc1ccc(SCC(=O)c2ccccc2)cc1,-1,10,2,-5,23,4
COc1ccc(/C=C/C(=O)N(C(C)C)C(C)C)cc1Br,-3,2,-1,-15,99*,55
Cc1ccc2c(c1)c(=O)c1c3n2CCN(C(=O)CCl)C3CC1 (centres undefined),1,47*,-2,-1,-8,-7
COc1ccccc1/C=N/NC(=O)C1=NNC(c2ccccc2)(c2ccccc2)C1,6,54*,0,-3,-13,-1
O=C(Oc1c(-c2ccccc2Cl)oc2ccccc2c1=O)c1ccc(Cl)cc1,-8,3,-4,-11,-65,-54*
CC1(C)Cc2c(c(-c3ccco3)nc3sc4c(NCCN5CCOCC5)ncnc4c23)CO1,23,4,3,-25,19,5
O=C(Nc1ccccc1F)c1coc(=O)c(Br)c1,-5,-1,5,0,2,-4
Cc1ccc(NC(=O)N2CCc3ccccc32)cc1,2,-2,16,-3,63*,40
